Measurements taken from ChEMBL document CHEMBL3616447, “Identification of novel PARP-1 inhibitors: Drug design, synthesis and biological evaluation” (Bioorg Med Chem Lett, 2015).

Key:
[1] = target: Poly [ADP-ribose] polymerase 1 (Homo sapiens, UniProt P09874); assay: Inhibition of PARP1 (unknown origin)
[2] = system: MCF7; assay: Anticancer activity against human MCF7 cells after 96 hrs by MTT assay; type: functional; conditions: MCF7, 96 h
In short: (§1)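 Human breast cancer lines: MCF-7 (wild type) and MDA-MB-436 (naturally carrying BRCA1 mutations, BRCA1-deficient). Cytotoxicity reported as CC50 in μM.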

[3] = Anticancer activity against human BRCA1-deficient MDA-MB-436 cells after 96 hrs by MTT assay; type: functional; conditions: MDA-MB-436, 96 h; in short: as §1

Chain of Poly [ADP-ribose] polymerase 1 (P09874 whole entry): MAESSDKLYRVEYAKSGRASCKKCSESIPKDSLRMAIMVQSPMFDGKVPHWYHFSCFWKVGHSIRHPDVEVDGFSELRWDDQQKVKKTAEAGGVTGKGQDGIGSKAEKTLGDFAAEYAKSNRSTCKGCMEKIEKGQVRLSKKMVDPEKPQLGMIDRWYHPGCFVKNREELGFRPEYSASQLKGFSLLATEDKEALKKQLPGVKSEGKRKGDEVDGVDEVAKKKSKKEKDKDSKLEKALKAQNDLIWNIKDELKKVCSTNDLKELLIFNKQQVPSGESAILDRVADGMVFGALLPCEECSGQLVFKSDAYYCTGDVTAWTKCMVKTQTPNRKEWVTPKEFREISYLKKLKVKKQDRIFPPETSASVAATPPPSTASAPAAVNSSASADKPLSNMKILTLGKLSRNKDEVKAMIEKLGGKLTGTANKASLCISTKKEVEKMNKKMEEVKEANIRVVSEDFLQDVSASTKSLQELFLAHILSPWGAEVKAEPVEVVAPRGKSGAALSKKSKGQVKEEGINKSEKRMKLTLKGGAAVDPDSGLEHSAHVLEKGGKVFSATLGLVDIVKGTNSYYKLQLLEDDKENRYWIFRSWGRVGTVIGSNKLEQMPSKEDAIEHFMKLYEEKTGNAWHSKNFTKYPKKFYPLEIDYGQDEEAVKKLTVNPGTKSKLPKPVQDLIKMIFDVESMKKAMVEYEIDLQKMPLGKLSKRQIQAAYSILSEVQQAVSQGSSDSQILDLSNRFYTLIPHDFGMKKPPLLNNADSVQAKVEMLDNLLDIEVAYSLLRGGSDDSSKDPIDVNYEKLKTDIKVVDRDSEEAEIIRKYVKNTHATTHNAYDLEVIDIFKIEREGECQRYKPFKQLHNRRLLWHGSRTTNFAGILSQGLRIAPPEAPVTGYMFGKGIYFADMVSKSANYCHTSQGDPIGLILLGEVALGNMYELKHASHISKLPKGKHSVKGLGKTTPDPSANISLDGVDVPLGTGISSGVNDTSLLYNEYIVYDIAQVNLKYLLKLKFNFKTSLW

SMILES	IC50 [1] [µM]	CC50 [2] [µM]	CC50 [3] [µM]
CNCc1ccc(-c2[nH]c3cccc4c3c2C(=O)NNC4=O)cc1	2.7	83.1	11.3
CCCNCc1ccc(-c2[nH]c3cccc4c3c2C(=O)NNC4=O)cc1		101	
CC(C)NCc1ccc(-c2[nH]c3cccc4c3c2C(=O)NNC4=O)cc1	11.3	40.7	55.7
CCCCNCc1ccc(-c2[nH]c3cccc4c3c2C(=O)NNC4=O)cc1	0.25	18	18.9
CNCc1ccc(-c2[nH]c3cc(F)cc4c3c2C(=O)NNC4=O)cc1	0.00664	65.3	56.2
CCCNCc1ccc(-c2[nH]c3cc(F)cc4c3c2C(=O)NNC4=O)cc1	0.0035	25.9	5.45
CCCCNCc1ccc(-c2[nH]c3cc(F)cc4c3c2C(=O)NNC4=O)cc1	0.00242		114
CNCc1ccc(-c2cc3c4c(c[nH]c4c2)C(=O)NNC3=O)cc1		1240	
CCCNCc1ccc(-c2cc3c4c(c[nH]c4c2)C(=O)NNC3=O)cc1	0.138	5560	112
CC(C)NCc1ccc(-c2cc3c4c(c[nH]c4c2)C(=O)NNC3=O)cc1	0.465	1920	105
CCCCNCc1ccc(-c2cc3c4c(c[nH]c4c2)C(=O)NNC3=O)cc1	0.0354	237	68.8
CNCc1ccc(-c2[nH]c3cc(F)cc4c3c2CCNC4=O)cc1 [RUCAPARIB]		19.5	3
